The record followed here is ChEMBL document CHEMBL5331144, “Design, Synthesis, and Biological Evaluation of 2-Hydroxy-4-phenylthiophene-3-carbonitrile as PD-L1 Antagonist and Its Comparison to Available Small Molecular PD-L1 Inhibitors” (J Med Chem, 2023).

Series [1] is described as follows: Ex vivo biodistribution in formalin fixed paraffin embedded tumor of human NCI-H358 cells expressing PD-L1 by immunohistochemistry staining based analysis relative to control. Type of series: ADME, Neoplasm. A digest of the protocol: (§1)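 FFPE xenograft tumours (ES2 or H358, PD-L1+/– knockout pairs) cut to 4 μm, deparaffinized at 60 °C with xylene, rehydrated, citrate pH 6.0 heat retrieval. Autoradiography: 30 min incubation with freshly formulated 18F-tracer at 0.2 MBq/mL, washed with cold PBS and water, dried, phosphor-plate exposure and quantification. Adjacent sections stained by IHC with anti-PD-L1 (5 μg/mL, clone 28-8, 60 min), DAB, hematoxylin counterstain.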

Series [2] is described as follows: Ex vivo drug localization in peripheral part of formalin fixed paraffin embedded tumor of human NCI-H358 cells expressing PD-L1 by immunohistochemistry staining based analysis. Type of series: ADME, tissue-based, Neoplasm. A digest of the protocol:
as §1

Series [3] in a line: Ex vivo biodistribution in snap-frozen human tonsils overexpressing PD-L1 by autoradiography. The class given is ADME, Tonsil. An outline of the steps:
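Snap-frozen human tonsil sections, 10 min cold acetone, then 30 min incubation with freshly formulated 18F-tracer at 0.2 MBq/mL. Washed twice with cold PBS and once with water, dried, exposed to phosphor plates and quantified by phosphor imaging.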

For series [4], the target named is Programmed cell death protein 1/Programmed cell death 1 ligand 1 (Homo sapiens) (UniProt Q15116+Q9NZQ7). Description: Inhibition of human PD-1/PD-L1 interaction assessed as induction of PD-L1 dimerization at 1:1 molar ratio by 1H-15N HMQC NMR analysis. The class given is protein-complex assay. An outline of the steps: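 Recombinant human PD-L1 (residues 18–134), expressed in E. coli BL21(DE3), refolded and purified by SEC in PBS pH 7.4. 1D and 2D NMR spectra recorded for apo protein and with ligand at 1:1 molar ratio.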

The next series has as its system Jurkat. Description: Cytotoxicity against human Jurkat T cells overexpressing PD-1 with luciferase reporter under the control of NFAT promoter at higher concentration incubated for 48 hrs by redox dye mix based analysis. Type of series: toxicity, cell-based. A digest of the protocol:
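Jurkat PD-1 effector cells (PD-1 overexpressing, luciferase reporter under NFAT promoter), 5000 cells/well, grown in RPMI 1640 with 10% FBS and 2 mM L-glutamine. Exposed 48 h to increasing compound concentrations, with DMSO held constant; DMSO alone as control. Values are mean ± SD of at least three independent experiments.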
In general terms: A reporter such as luciferase makes a cellular process visible.

Series [5] is described as follows: Ex vivo biodistribution in formalin fixed paraffin embedded tumor of human ES2 cells expressing PD-L1 by immunohistochemistry staining based analysis relative to control. The class given is ADME, Neoplasm. The following applies: es-2. An outline of the steps:
as §1

Active and inactive are the calls of the source. The rule behind the calls is not given here.

As for `Cc1c(COc2cc(OCc3cccc(C#N)c3)c(CN3C[C@@H]([18F])C[C@@H]3C(=O)O)cc2Cl)cccc1-c1ccc2c(c1)OCCO2`, the Drug uptake in series [1] is on record as 40%; in series [2], “Active”; in series [3] it was “Active”.
With `N#Cc1c(-c2ccc(F)cc2)csc1OCc1ccc(CN)cc1`, the inhibition entry in series [4] was “Active”. In the series on Jurkat, the Activity entry was “Toxic”.
In the case of `N#Cc1c(-c2ccc([18F])cc2)csc1OCc1ccc(CN)cc1`, the Drug uptake is on record as 40% in series [1], “Active” in series [2], “Active” in series [3] and “Not Active” in series [5].
Consider `Cc1c(COc2cc(OCc3cccc(C#N)c3)c(CN3C[C@H](O)C[C@@H]3C(=O)O)cc2Cl)cccc1-c1ccc2c(c1)OCCO2`, for which the inhibition result in series [4] was “Active”. Further, the Activity entry with Jurkat is given as “Toxic”.
Take `Cc1c(COc2cc(OCc3cccc(C#N)c3)c(CN3C[C@@H](F)C[C@@H]3C(=O)O)cc2Cl)cccc1-c1ccc2c(c1)OCCO2`: the Activity entry in the series with Jurkat is listed as “Toxic”.
